From article PMC9558256 (ACS Omega, 2022)

Tests used:
[1] = Cytotoxicity on Vero cells; assay type: cell-based; conditions: African green monkey
[2] = tested on: P. falciparum resistant strain F32-ART; assay: Antiplasmodial activity; assay type: cell-based; conditions: Plasmodium falciparum, F32, read-out: P. falciparum F32ART IC50
Procedure, shortened: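 Test compounds screened against artemisinin-resistant P. falciparum F32-ART (selected after 144 intermittent, increasing artemisinin doses) by SYBR Green at 1 and 10 μM, in triplicate, in two independent experiments. Compounds giving around or above 50% growth inhibition at 10 μM were retested at four doses, each in triplicate, to derive IC50.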

[3] = tested on: M. tuberculosis H37Rv; assay: MIC determination by resazurin reduction microplate assay; assay type: cell-based, Mycobacterium tuberculosis; conditions: MIC comparison with literature BNF15
[4] = Cytotoxicity on RAW 264.7 macrophages; assay type: cell-based; conditions: mouse
[5] = tested on: L. donovani axenic amastigotes (LV9); assay: In vitro antileishmanial evaluation on axenic amastigotes; assay type: cell-based; conditions: Leishmania donovani, read-out: IC50 on the axenic form of L. donovani
[6] = tested on: L. donovani intramacrophage amastigote forms (LV9); assay: In vitro antileishmanial evaluation on intramacrophage amastigotes; assay type: cell-based; conditions: Leishmania donovani, RAW264.7, 48 h, read-out: L. donovani IC50
Procedure, shortened: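 RAW 264.7 macrophages were infected with L. donovani LV9 axenic amastigotes at 10 parasites per macrophage. Test compound was added 24 h post-infection for 48 h, with top concentrations set from RAW 264.7 cytotoxicity. Parasite growth reduction was read by SYBR Green incorporation and IC50 derived by regression. Miltefosine served as reference drug.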

Compound	CC50 [1] [µM]	IC50 [2] [µM]	fold less active than BNF15 against M. tuberculosis [3]	CC50 [4] [µM]	IC50 [5] [µM]	IC50 [6] [µM]
O=C1c2ccccc2C(=O)c2c1oc(NC1CCCCC1)c2C1CCN(Cc2ccccc2)CC1 [Compound 22, 3-(1-Benzylpiperidin-4-yl)-2-(cyclohexylamino)naphtho[2,3-b]furan-4,9-dione]	36	3.6				
CC(C)(C)Nc1oc2c(c1C1CCN(Cc3ccccc3)CC1)C(=O)c1ccccc1C2=O [Compound 17, 3-(1-Benzylpiperidin-4-yl)-2-(tert-butylamino)naphtho[2,3-b]furan-4,9-dione]	86	2.5	about 7 fold			
CCCCNc1oc2c(c1C1CCN(Cc3ccccc3)CC1)C(=O)c1ccccc1C2=O [Compound 27, 3-(1-Benzylpiperidin-4-yl)-2-(butylamino)naphtho[2,3-b]furan-4,9-dione]	24	4				
CC(C)(C)Nc1oc2c(c1-c1ccc(Cl)cc1)C(=O)c1ccccc1C2=O [Compound 9, 2-(tert-Butylamino)-3-(4-chlorophenyl)naphtho[2,3-b]furan-4,9-dione]		> 10				
COc1ccc(-c2c(NC(C)(C)C)oc3c2C(=O)c2ccccc2C3=O)cc1OC [Compound 12, 2-(tert-Butylamino)-3-(3,4-dimethoxyphenyl)naphtho[2,3-b]furan-4,9-dione]		> 10				
O=C1c2ccccc2C(=O)c2c1oc(NC1CCCCC1)c2-c1ccc(Cl)cc1 [Compound 18, 3-(4-Chlorophenyl)-2-(cyclohexylamino)naphtho[2,3-b]furan-4,9-dione]	50	11		54.2	< 10	9.41
CC(C)(C)NC=C1C(=O)C(=O)c2ccccc2C1=O [Compound 28, 3-((tert-Butylamino)methylene)naphthalene-1,2,4(3H)-trione]	> 50	1.4		> 100	< 10	3.5
CCCCCCCCCCCCCCCCOP(=O)([O-])OCC[N+](C)(C)C [miltefosine, reference compound]				22.6		1.46
CCCCNc1oc2c(c1-c1cc(OC)c(OC)c(OC)c1)C(=O)c1ccccc1C2=O [Compound 24, 2-(Butylamino)-3-(3,4,5-trimethoxyphenyl)naphtho[2,3-b]furan-4,9-dione]	> 100	9				
CCCCNc1oc2c(c1-c1ccc([N+](=O)[O-])o1)C(=O)c1ccccc1C2=O [Compound 26, 2-(Butylamino)-3-(5-nitrofuran-2-yl)naphtho[2,3-b]furan-4,9-dione]		> 10				
CCCCNC=C1C(=O)C(=O)c2ccccc2C1=O [Compound 29, 3-((Butylamino)methylene)naphthalene-1,2,4(3H)-trione]	> 50	1.9		46.5	< 10	6.33
Cn1ncc2cc(-c3c(NC4CCCCC4)oc4c3C(=O)c3ccccc3C4=O)ccc21 [Compound 20, 2-(Cyclohexylamino)-3-(1-methyl-1H-indazol-5-yl)naphtho[2,3-b]furan-4,9-dione]		10				
Cn1ncc2cc(-c3c(NC(C)(C)C)oc4c3C(=O)c3ccccc3C4=O)ccc21 [Compound 13, 2-(tert-Butylamino)-3-(1-methyl-1H-indazol-5-yl)naphtho[2,3-b]furan-4,9-dione]		> 10				
CC(C)(C)Nc1oc2c(c1C1CCN(C(=O)OC(C)(C)C)CC1)C(=O)c1ccccc1C2=O [Compound 16, tert-Butyl 4-(2-(tert-Butylamino)-4,9-dioxo-4,9-dihydronaphtho[2,3-b]furan-3-yl)piperidine-1-carboxylate]		> 10		49.2	< 10	6.97
O=C1C=C(O)C(=O)c2ccccc21 [lawsone (1), 2-hydroxy-1,4-naphthoquinone, reference compound]		> 10		44		6.27
CC(C)(C)Nc1oc2c(c1-c1cc3ccccc3[nH]1)C(=O)c1ccccc1C2=O [Compound 14, 2-(tert-Butylamino)-3-(1H-indol-2-yl)naphtho[2,3-b]furan-4,9-dione]		> 10				
CCCCNc1oc2c(c1-c1ccc(Cl)cc1)C(=O)c1ccccc1C2=O [Compound 23, 2-(Butylamino)-3-(4-chlorophenyl)naphtho[2,3-b]furan-4,9-dione]		> 10				
CC(C)(C)Nc1oc2c(c1-c1ccc([N+](=O)[O-])o1)C(=O)c1ccccc1C2=O [Compound 15, 2-(tert-Butylamino)-3-(5-nitrofuran-2-yl)naphtho[2,3-b]furan-4,9-dione]		> 10				
O=C1C(O)=C([C@H]2CC[C@H](c3ccc(Cl)cc3)CC2)C(=O)c2ccccc21 [atovaquone (7), atovaquone, reference compound]	6	0.001		44		11.1
O=C1c2ccccc2C(=O)c2c1oc(NC1CCCCC1)c2-c1ccc([N+](=O)[O-])o1 [Compound 21, 2-(Cyclohexylamino)-3-(5-nitrofuran-2-yl)naphtho[2,3-b]furan-4,9-dione]		> 10				
COc1cc(-c2c(NC(C)(C)C)oc3c2C(=O)c2ccccc2C3=O)cc(OC)c1OC [Compound 11, 2-(tert-Butylamino)-3-(3,4,5-trimethoxyphenyl)naphtho[2,3-b]furan-4,9-dione]		> 10				
COc1cc(-c2c(NC3CCCCC3)oc3c2C(=O)c2ccccc2C3=O)cc(OC)c1OC [Compound 19, 2-(Cyclohexylamino)-3-(3,4,5-trimethoxyphenyl)naphtho[2,3-b]furan-4,9-dione]	> 100	6				
CC(C)(C)Nc1oc2c(c1-c1cccc(Br)c1)C(=O)c1ccccc1C2=O [Compound 10, 3-(3-Bromophenyl)-2-(tert-butylamino)naphtho[2,3-b]furan-4,9-dione]		> 10				
